# Bioassay records (PubChem BioAssay)
# zVAD death inh = inhibitors of zVAD-triggered necroptosis, primary screen, L929 cells. L929 zVAD necroptosis rescue, ATP luminescence, 24 h; with zVAD 60 µM. viability rescue, % at 10 µM. 220,000 compounds, 0.38% hits. AID 1377, 2008;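 active = activation, scaled between plate controls, above about 75%, limit read from the data; inactive = activation under that limit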
# Autophagy HCS = autophagy modulators in MEF cells, primary screen, imaging, high-content, MEF GFP-LC3 | 190,000 compounds, 0.98% hits | MEF GFP-LC3 puncta imaging; test concentration mostly 10 µM | calls only at 10 µM (by protocol);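 active = percentage of spot-positive cells more than 3 SD above its plate mean, without a fluorescence outlier flag or 80% toxicity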
# Mdm2 ligase inh = MDM2-luciferase reporter signal enhancers, primary screen, MDM2 E3 ligase inhibitor project, cell-based, luminescence, 1536-well; E3 ubiquitin-protein ligase Mdm2 (Homo sapiens), Q00987; cell-based MDM2 ubiquitination luciferase reporter, 2 h; 0 = plate control, 100 = twice control, blank-subtracted; signal enhancement, % at 5 µM; 210,000 compounds, 0.11% hits; AID 1230, 2008;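 active = signal enhancement of 30% or more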;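 also: luminescence tracks abundance of the self-degrading MDM2-luciferase fusion protein; higher signal means inhibition of MDM2 E3 ligase activity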
#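 Test system: mammalian cells stably expressing self-ubiquitinating, self-degrading MDM2 E3–luciferase fusion; Amount: 2000 cells in each well; Medium: DMEM; Schedule: 4 h settle plus 2 h compound, 37 °C; Technique: SteadyLite luciferase luminescence after 15 min room-temperature reagent incubation; Benchmarks: plate control and blank wells.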
# Hck Nef HTS = inhibitors of Nef-activated human Hck kinase, primary screen, biochemical, Z-Lyte FRET, 384-well, Hck-YEEI | AID 463187, 2010 | 220,000 compounds, 0.68% hits | Recombinant Hck-YEEI plus Nef, Z-Lyte FRET kinase assay | inhibition, % at 20 µM | Tyrosine-protein kinase HCK (Homo sapiens), P08631;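 active = Hck-Nef kinase inhibition above about 50%, limit read from the data; inactive = inhibition below that limit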
# Target sequence (P08631 whole entry, looked up): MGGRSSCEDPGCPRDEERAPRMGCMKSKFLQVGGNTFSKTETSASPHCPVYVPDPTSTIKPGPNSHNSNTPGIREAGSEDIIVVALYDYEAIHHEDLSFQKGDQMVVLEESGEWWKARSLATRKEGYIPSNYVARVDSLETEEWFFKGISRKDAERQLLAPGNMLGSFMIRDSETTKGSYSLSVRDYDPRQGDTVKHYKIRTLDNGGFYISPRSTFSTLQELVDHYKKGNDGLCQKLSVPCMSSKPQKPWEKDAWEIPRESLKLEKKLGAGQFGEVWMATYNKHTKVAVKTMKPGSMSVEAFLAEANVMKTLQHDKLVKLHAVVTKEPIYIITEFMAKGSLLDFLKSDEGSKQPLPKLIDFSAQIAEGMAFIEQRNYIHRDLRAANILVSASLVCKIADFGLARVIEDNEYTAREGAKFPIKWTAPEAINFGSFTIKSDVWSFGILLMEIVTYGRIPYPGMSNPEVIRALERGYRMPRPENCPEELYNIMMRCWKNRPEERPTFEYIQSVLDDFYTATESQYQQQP
# Dynein transport = inhibitors of GR-EGFP nuclear translocation, primary screen, dynein cargo transport inhibitor project, imaging, high-content, 3617.4 mouse cells; test concentration mostly 20 µM; stimulated with dexamethasone, 1 µM; stronger effect = lower value; z-score, hits read low; 220,000 compounds, 0.47% hits; AID 1381, 2008;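 active = plate z-score of nuclear minus cytoplasmic receptor signal below a set negative limit, without overly bright fluorescence or cell loss, cut at about -3.5 in these data, passing the limit was not always enough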;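 also: z-score of nuclear minus cytoplasmic ring GR-EGFP intensity difference per well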
#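 Also added – dexamethasone, 1.0 µM final · Buffer or medium – tet-free, stripped-serum medium · Schedule – induction 48 h, compound 1 h, agonist 30 min · Detection – formaldehyde fixation, Hoechst nuclear stain, 10x automated fluorescence imaging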
# TNF necrop inh = inhibitors of TNF-alpha triggered necroptosis, primary screen, cell-based, Jurkat FADD-/-, single concentration; Jurkat FADD-/- TNF necroptosis rescue, ATP luminescence, 24 h; 0 = TNF only, 100 = no-TNF cells; 220,000 compounds, 0.068% hits; activation (protection from cell death), % at 10 µM;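 active = activation, meaning protection from cell death, of at least 50% relative to plate controls; inactive = activation below 50%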;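 also: necroptosis triggered by 40 ng/mL TNF-alpha added together with compound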
# zVAD death conf = inhibitors of zVAD-triggered necroptosis in L929, confirmation, L929 cells, duplicate runs | shares compounds with zVAD death inh | L929 zVAD-induced necroptosis rescue, ATP luminescence, 24 h | activation (protection from necroptosis), % at 10 µM | 760 compounds, 16% hits;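 active = mean protection from necroptosis of at least 50% over duplicate tests; inactive = mean protection below 50%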
# Numbers stand for hits; n = inactive; x = not tested or not shown. An excerpt weighted towards active compounds, which were near 2.4% of everything screened.
SMILES,zVAD death inh,Autophagy HCS,Mdm2 ligase inh,Hck Nef HTS,Dynein transport,TNF necrop inh,zVAD death conf
O=C(NCCCn1ccnc1)c1cc(-c2cccs2)on1,76,n,n,n,n,n,n
COc1ccc(Nc2nnc(-c3ccc(O)cc3)c3ccccc23)cc1C(N)=O,82,n,n,n,n,n,n
Cc1nn(-c2ccccc2)c(C)c1-c1cc(C(=O)N/N=C/c2cccnc2)[nH]n1,75,n,n,n,n,n,n
COC(=O)c1cc(Br)c(N)cc1OC,n,n,n,n,n,n,x
COc1ccc(C)cc1NC(=O)c1ccc([N+](=O)[O-])cc1[N+](=O)[O-],n,n,n,n,n,n,x
N#C/C(=N\Nc1cccc(C(F)(F)F)c1)C(=O)c1csc(-c2cccnc2)n1,n,x,n,n,n,n,x
COc1ccc(/C=N/NC2=NCCCCC2)c(OC)c1,n,n,n,n,n,n,x
CCCNC(=O)COC(=O)CCC(=O)c1cccs1,n,n,n,n,n,n,x
COc1cc(S(=O)(=O)N2CCOCC2)ccc1NC(=O)CSc1n[nH]c(=O)[nH]c1=O,n,n,n,n,n,n,x
O=C(N/N=C/c1ccc2c(c1)OCO2)c1cc2ccccc2o1,n,x,n,n,n,n,x
Cc1ccccc1OCC(=O)Nc1ccc(Cc2ccncc2)cc1,79,n,n,n,n,n,n
O=C(NC1CC2CCCC(C1)N2Cc1cccs1)c1ccc([N+](=O)[O-])cc1 (configuration not stated),n,n,n,n,n,n,x
Cc1ccc(C(=O)Nc2nccs2)cc1,86,n,n,n,n,n,n
Cc1csc(SCC(=O)NC(=O)NC(C)(C)C)n1,n,n,n,n,n,n,x
O=C(O)CCC(=O)Nc1ccc(Br)cc1C(=O)c1ccccc1Cl,n,x,n,n,n,n,x
CN(CC(=O)N1CCN(Cc2ccccc2)CC1)S(=O)(=O)c1cccc2nsnc12,n,n,n,n,n,n,x
C=CCOC(=O)C1=C(C)NC(SCC(=O)Nc2nccs2)=C(C#N)C1c1cccs1 (configuration not stated),87,n,n,n,n,n,66
COc1ccc(Nc2nnc(-c3ccc(O)cc3)c3ccccc23)cc1,75,n,n,n,n,n,n
S=C(Sc1ccc(Cl)cc1)Sc1ccc(Cl)cc1,76,x,n,n,-5.1,n,n
CS(=O)(=O)N(CC(N)=O)Cc1ccc(Cl)cc1,n,n,n,n,n,n,x
COc1ccc(C(C)=O)cc1CSc1nnc(-c2ccc(Cl)cc2)n1-c1ccccc1,n,n,n,n,n,n,x
Cc1cc(NC(=O)CSc2n[nH]c(N)n2)no1,n,n,n,n,n,n,x
Fc1ccc(Cn2ccc(-c3cnc(-c4ccccc4)s3)n2)cc1,n,n,n,n,n,n,x
CN(c1ccc(C(=O)Nc2nccs2)cc1)S(=O)(=O)c1ccccc1,89,n,n,n,n,n,86
CCn1c(SCc2ccc(C(=O)Nc3nccs3)cc2)nnc1-c1ccc(N)cc1,88,n,n,n,n,n,71
SMILES,zVAD death inh,Autophagy HCS,Mdm2 ligase inh,Hck Nef HTS,Dynein transport,TNF necrop inh,zVAD death conf
Cc1ccc(CC2SC(N)=NC2=O)cc1 (configuration not stated),83,n,n,n,n,n,n
CCOCCCNC(=S)Nc1ccc(S(N)(=O)=O)cc1,n,n,n,n,n,n,x
CC1CCN(c2c(NCc3ccc(C(=O)N(C)C4CCCCC4)cc3)c(=O)c2=O)CC1,n,x,n,n,n,n,x
Clc1ccc(OCCSc2ncccn2)cc1,n,n,n,n,n,n,x
CC(/C=N/Nc1ncc(C)c(=O)[nH]1)=C\c1ccccc1,n,n,n,n,n,n,x
Nc1ccc(C(=O)Nc2nccs2)cc1,81,n,n,n,n,n,n
CC(C)c1ccc(NC(=O)N2CCc3ccccc3C2)cc1,76,n,n,n,n,n,n
CCCCNC(=O)N1CCc2ccccc2C1,n,n,n,n,n,n,x
O=C(Nc1nccs1)c1ccc(NC(=O)c2ccco2)cc1,84,n,n,n,n,n,n
O=C(c1ccc(F)cc1)n1ccc(-c2cnc(-c3ccccc3)s2)n1,83,n,n,n,n,n,n
Cc1nnc(NC(=O)c2ccc3c(c2)C(=O)N(CCC(C)C)C3=O)s1,n,n,n,n,n,n,x
Cc1ccc(CS/C(Nc2ccccc2C)=C(\C#N)C(N)=O)c(C)c1,n,n,n,n,n,n,x
CC(=O)C1=C(C)NC(SCC(=O)Nc2nccs2)=C(C#N)C1c1ccccc1Cl (configuration not stated),82,n,n,n,n,n,n
CCOC(=O)c1cc(-c2ccc(C)cc2)nc2nc(SC)[nH]c(=O)c12,n,n,n,n,n,n,x
Cc1cc(NC(=O)CSc2nc3c(sc4ccccc43)c(=O)n2CCc2ccccc2)n[nH]1,n,n,n,n,n,n,x
N/C(=N\NC(=O)Nc1ccc(Cl)cc1)c1ccccn1,81,x,n,n,n,n,n
COc1ccc(/C=C/C(=O)OCC(=O)Nc2cc(C(F)(F)F)ccc2Cl)cc1,x,n,n,n,n,n,x
Oc1ccc(Nc2nnc(-c3ccc(O)cc3)c3ccccc23)cc1,81,n,n,n,n,n,n
COc1ccc(-c2nnc3sc(C4CCCCC4)nn23)cc1OC,76,n,n,n,n,n,n
CCn1c(SCC(=O)Nc2cccc(C)c2)nc2nc3c(cc2c1=O)COC(C)(C)C3,n,x,n,n,n,n,x
Cc1ccc(C)c(C2=NNC(=NCc3ccccc3)SC2)c1,77,n,n,n,n,95,n
CC1CCN(Cc2c(C(=O)O)nnn2-c2nonc2N)CC1,n,n,n,n,n,n,x
COc1cc2nc(SCC(=O)NC3CC3)n(CCC3=CCCCC3)c(=O)c2cc1OC,n,n,x,n,n,n,x
COc1cc([N+](=O)[O-])ccc1NC(=O)COC(=O)c1ccc(NC(N)=O)cc1,78,x,x,n,n,n,n
CCOC(=O)c1sc(NC(=O)CSc2nc(C)cc(C)n2)c(C#N)c1C,n,n,n,n,n,n,x
COC(=O)c1ccc(-c2sc3nc(N4CCOCC4)c4c(c3c2N)CCCC4)o1,n,n,n,n,n,n,x
